Columns and labels:
Assay type in all cases: functional
[1] = test system: NCI-H23; assay: Growth inhibition of human NCI-H23 cells incubated for 48 hrs by sulforhodamine B assay; conditions: NCI-H23, 48 h
Method in brief: (§1)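 NCI-60 screen. Compounds were dosed at five concentrations spanning 10^-4 to 10^-8 M for 48 h at 37 °C. Cells were TCA-fixed, stained with 0.4% SRB and read at 515 nm against time-zero and vehicle controls. GI50 is the concentration giving a 50% reduction in net protein increase.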

[2] = test system: SK-MEL-28; assay: Growth inhibition of human SK-MEL-28 cells incubated for 48 hrs by sulforhodamine B assay; conditions: SK-MEL-28, 48 h; method in brief: as §1
[3] = test system: HL-60(TB); assay: Growth inhibition of human HL-60(TB) cells incubated for 48 hrs by sulforhodamine B assay; conditions: HL-60, 48 h
Method in brief: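 Performed at NCI's 60-line screen. Cells grown in RPMI with 5% FBS and 2 mM L-glutamine, plated 5,000–40,000 cells/well and incubated 24 h at 37 °C before compound addition. DMSO stocks were diluted in medium with gentamicin, and five concentrations spanning 10^-4 to 10^-8 M were tested. Exposure was 48 h. Cells were fixed with TCA, stained with SRB, and read at 515 nm. GI50 taken from log dose-response curves as 50% reduction in net protein increase versus control.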

[4] = test system: SF-295; assay: Growth inhibition of human SF295 cells incubated for 48 hrs by sulforhodamine B assay; conditions: SF-295, 48 h; method in brief: as §1
[5] = test system: Malme-3M; assay: Growth inhibition of human MALME-3M cells incubated for 48 hrs by sulforhodamine B assay; method in brief: as §1
[6] = test system: HCT-15; assay: Growth inhibition of human HCT15 cells incubated for 48 hrs by sulforhodamine B assay; conditions: HCT-15, 48 h; method in brief: as §1
[7] = test system: OVCAR-5; assay: Growth inhibition of human OVCAR5 cells incubated for 48 hrs by sulforhodamine B assay; conditions: OVCAR-5, 48 h; method in brief: as §1
[8] = test system: SF-268; assay: Growth inhibition of human SF268 cells incubated for 48 hrs by sulforhodamine B assay; conditions: SF-268, 48 h; method in brief: as §1
[9] = test system: MCF7; assay: Growth inhibition of human MCF7 cells incubated for 48 hrs by sulforhodamine B assay; conditions: MCF7, 48 h; method in brief: as §1
[10] = Cytotoxicity against human M9-ENL1 cells assessed as reduction in cell viability by trypan blue staining-based assay
Method in brief: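 M9-ENL1 AML cells (MLL-ENL-transduced human blood cells) plated at 10^6 cells/mL in alpha-MEM with 5% human plasma, 20% FBS, SCF, IL-3, IL-7 and FLT3. Drug diluted from DMSO stock into PBS, final DMSO ≤0.5%. After 24 h exposure, dead cells assessed by trypan blue and by flow cytometry (Annexin V/PI or Annexin V/7-AAD). Viability normalized to vehicle; EC50 from dose-response curves; triplicate.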

[11] = test system: LOX IMVI; assay: Growth inhibition of human LOXIMVI cells incubated for 48 hrs by sulforhodamine B assay; method in brief: as §1
[12] = test system: HCT-116; assay: Growth inhibition of human HCT116 cells incubated for 48 hrs by sulforhodamine B assay; conditions: HCT-116, 48 h; method in brief: as §1
[13] = test system: MOLT-4; assay: Growth inhibition of human MOLT4 cells incubated for 48 hrs by sulforhodamine B assay; conditions: MOLT-4, 48 h; method in brief: as §1
[14] = test system: HOP-92; assay: Growth inhibition of human HOP92 cells incubated for 48 hrs by sulforhodamine B assay; conditions: HOP-92, 48 h; method in brief: as §1
[15] = test system: A549; assay: Growth inhibition of human A549/ATCC cells incubated for 48 hrs by sulforhodamine B assay; conditions: A549, 48 h; method in brief: as §1
[16] = test system: OVCAR-8; assay: Growth inhibition of human OVCAR8 cells incubated for 48 hrs by sulforhodamine B assay; conditions: OVCAR-8, 48 h; method in brief: as §1
[17] = test system: NCI/ADR-RES; assay: Growth inhibition of human NCI/ADR-RES cells incubated for 48 hrs by sulforhodamine B assay; method in brief: as §1
[18] = test system: KM12; assay: Growth inhibition of human KM12 cells incubated for 48 hrs by sulforhodamine B assay; conditions: KM12, 48 h; method in brief: as §1
[19] = test system: UACC-62; assay: Growth inhibition of human UACC62 cells incubated for 48 hrs by sulforhodamine B assay; conditions: UACC-62, 48 h
Method in brief: (§2)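 NCI-60 screen run at NCI. Cells grown in RPMI medium with 5% FBS and 2 mM L-glutamine, plated at 5,000–40,000 cells/well, and preincubated 24 h at 37 °C. Time-zero plates were TCA-fixed. Compounds came from DMSO stocks and were tested at five concentrations from 10^-4 to 10^-8 M for 48 h. Cells were then TCA-fixed, stained with 0.4% SRB, and OD read at 515 nm. GI50 is the concentration giving a 50% reduction in net protein increase versus control.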

[20] = test system: CCRF-CEM; assay: Growth inhibition of human CCRF-CEM cells incubated for 48 hrs by sulforhodamine B assay; method in brief: as §1
[21] = test system: RXF 393; assay: Growth inhibition of human RXF393 cells incubated for 48 hrs by sulforhodamine B assay; conditions: RXF 393, 48 h; method in brief: as §1
[22] = test system: U-251; assay: Growth inhibition of human U251 cells incubated for 48 hrs by sulforhodamine B assay; conditions: U-251, 48 h; method in brief: as §2
[23] = test system: SNB-19; assay: Growth inhibition of human SNB19 cells incubated for 48 hrs by sulforhodamine B assay; conditions: SNB-19, 48 h; method in brief: as §2
[24] = test system: HT-29; assay: Growth inhibition of human HT-29 cells incubated for 48 hrs by sulforhodamine B assay; conditions: HT-29, 48 h; method in brief: as §1
[25] = test system: K562; assay: Growth inhibition of human K562 cells incubated for 48 hrs by sulforhodamine B assay; conditions: K562, 48 h; method in brief: as §1
[26] = test system: NCI-H226; assay: Growth inhibition of human NCI-H226 cells incubated for 48 hrs by sulforhodamine B assay; conditions: NCI-H226, 48 h; method in brief: as §1
[27] = test system: SN12C; assay: Growth inhibition of human SN12C cells incubated for 48 hrs by sulforhodamine B assay; method in brief: as §1
[28] = test system: SK-OV-3; assay: Growth inhibition of human SKOV3 cells incubated for 48 hrs by sulforhodamine B assay; conditions: SK-OV-3, 48 h; method in brief: as §1
[29] = test system: NCI-H322M; assay: Growth inhibition of human NCI-H322M cells incubated for 48 hrs by sulforhodamine B assay; method in brief: as §1
[30] = test system: UACC-257; assay: Growth inhibition of human UACC257 cells incubated for 48 hrs by sulforhodamine B assay; conditions: UACC-257, 48 h; method in brief: as §2
[31] = test system: NCI-H460; assay: Growth inhibition of human NCI-H460 cells incubated for 48 hrs by sulforhodamine B assay; conditions: NCI-H460, 48 h; method in brief: as §1
[32] = test system: SF-539; assay: Growth inhibition of human SF539 cells incubated for 48 hrs by sulforhodamine B assay; conditions: SF-539, 48 h; method in brief: as §1
[33] = test system: UO-31; assay: Growth inhibition of human UO31 cells incubated for 48 hrs by sulforhodamine B assay; conditions: UO-31, 48 h; method in brief: as §2
[34] = test system: A498; assay: Growth inhibition of human A498 cells incubated for 48 hrs by sulforhodamine B assay; conditions: A498, 48 h; method in brief: as §1
[35] = test system: RPMI-8226; assay: Growth inhibition of human RPMI8226 cells incubated for 48 hrs by sulforhodamine B assay; conditions: RPMI-8226, 48 h; method in brief: as §1
[36] = test system: NCI-H522; assay: Growth inhibition of human NCI-H522 cells incubated for 48 hrs by sulforhodamine B assay; conditions: NCI-H522, 48 h; method in brief: as §1
[37] = test system: SW-620; assay: Growth inhibition of human SW620 cells incubated for 48 hrs by sulforhodamine B assay; conditions: SW-620, 48 h; method in brief: as §2

Structure (SMILES) | GI50 [1] [µM] | GI50 [2] [µM] | GI50 [3] [µM] | GI50 [4] [µM] | GI50 [5] [µM] | GI50 [6] [µM] | GI50 [7] [µM] | GI50 [8] [µM] | GI50 [9] [µM] | EC50 [10] [µM] | GI50 [11] [µM] | GI50 [12] [µM] | GI50 [13] [µM] | GI50 [14] [µM] | GI50 [15] [µM] | GI50 [16] [µM] | GI50 [17] [µM] | GI50 [18] [µM] | GI50 [19] [µM] | GI50 [20] [µM] | other results
C=C1C(=O)O[C@@H]2[C@H]3O[C@]3(C)CC/C=C(/COC(=O)CCCc3c[nH]c4ccccc34)CC[C@@H]12 | 1.72 | 1.7 | 1.63 | 5.69 | 1.79 | 1.61 | 1.89 | 1.69 | 1.42 | 2 | 1.55 | 0.96 | 1.53 | 1.68 | 5.47 | 3.38 | 2.9 | 1.89 | 1.84 | 0.75 | GI50 [21]: 1.46 µM; GI50 [22]: 1.95 µM; GI50 [23]: 2.59 µM; GI50 [24]: 1.71 µM; GI50 [25]: 2.6 µM; GI50 [26]: 2.04 µM; GI50 [27]: 1.9 µM; GI50 [28]: 17.3 µM; GI50 [29]: 13.8 µM; GI50 [30]: 2.03 µM; GI50 [31]: 4.54 µM; GI50 [32]: 1.63 µM; GI50 [33]: 1.41 µM; GI50 [34]: 11.9 µM; GI50 [35]: 2.31 µM; GI50 [36]: 1.57 µM; GI50 [37]: 1.84 µM
C=C1C(=O)O[C@@H]2[C@H]3O[C@]3(C)CC/C=C(/COC(=O)c3cc4ccccc4[nH]3)CC[C@@H]12 | 1.69 | 1.29 | 0.54 | 1.71 | 1.56 | 0.21 | 1.14 | 1.59 | 0.3 | 1.1 | 0.18 | 0.19 | 1.51 | 0.48 | 2.06 | 1.99 | 2.2 | 2.05 | 1.47 | 0.28 | GI50 [21]: 1.07 µM; GI50 [22]: 1.89 µM; GI50 [23]: 1.6 µM; GI50 [24]: 0.27 µM; GI50 [25]: 0.32 µM; GI50 [26]: 1.47 µM; GI50 [27]: 1.74 µM; GI50 [28]: 1.65 µM; GI50 [29]: 1.68 µM; GI50 [30]: 1.61 µM; GI50 [31]: 1.73 µM; GI50 [32]: 1.32 µM; GI50 [33]: 0.88 µM; GI50 [34]: 1.74 µM; GI50 [35]: 0.26 µM; GI50 [36]: 0.75 µM; GI50 [37]: 0.25 µM
C=C1C(=O)O[C@@H]2[C@H]3O[C@]3(C)CC/C=C(/COC(=O)c3cc4cc(Cl)ccc4[nH]3)CC[C@@H]12 | 1.63 | 1.58 | 0.44 | 3.18 | 1.63 | 1 | 1.53 | 1.44 | 0.86 | 3.8 | 0.81 | 0.7 | 0.55 | 1.25 | 1.69 | 1.34 | 1.45 | 2.15 | 1.67 | 0.39 | GI50 [21]: 1.38 µM; GI50 [22]: 1.75 µM; GI50 [23]: 2.91 µM; GI50 [24]: 1.33 µM; GI50 [25]: 1.14 µM; GI50 [26]: 1.8 µM; GI50 [27]: 1.7 µM; GI50 [28]: 10.2 µM; GI50 [29]: 4 µM; GI50 [30]: 1.7 µM; GI50 [31]: 1.72 µM; GI50 [32]: 1.44 µM; GI50 [33]: 1.21 µM; GI50 [34]: 2.65 µM; GI50 [35]: 0.81 µM; GI50 [36]: 1.59 µM; GI50 [37]: 1.4 µM
